Measured values taken from ChEMBL document CHEMBL3399974, “Discovery and SAR of novel series of imidazopyrimidinones and dihydroimidazopyrimidinones as positive allosteric modulators of the metabotropic glutamate receptor 5 (mGlu5)” (Bioorg Med Chem Lett, 2015).
The source made the active and inactive calls. No cut-off for these calls is given here.

What was measured:
[1] = Terminal half-life in rat at 1 mg/kg, iv and 10 mg/kg, po; type: ADME, organism-based; details: in vivo, read-out: beta t1/2 (converted)
In short: (§1)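 Rat PK: compound formulated at 1 mg/mL in 20% HP-β-CD and given at 1 mg/kg IV and 10 mg/kg PO.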

Rattus norvegicus [2] = test: Antipsychotic activity in rat assessed as reversal of amphetamine-induced hyperlocomotion at 56.6 mg/kg, po; type: functional
In short: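 Rats were dosed orally and scored for reversal of amphetamine-induced hyperlocomotion, a model of antipsychotic activity. Doses tested went up to 100 mg/kg. Terminal unbound brain concentrations were calculated at the tested doses.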

[3] = target: Metabotropic glutamate receptor 6 (Homo sapiens, UniProt O15303); test: Positive allosteric modulation at mGluR6 (unknown origin)
Cytochrome P450 3A4 = Cytochrome P450 3A4 (Homo sapiens, UniProt P08684); test: Inhibition of human CYP3A4; type: ADME
In short: (§2)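 Cocktail assay in human liver microsomes using known probe substrates for the major CYP isoforms (2C9, 2D6, 3A4, 1A2). IC50 was determined for each isoform.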

Rattus norvegicus [4] = test: Toxicity in rat assessed as pro-convulsive behavior up to 120 mg/kg, po by modified Irwin neurological test battery method; type: organism-based; set-up: dose 120 mg/kg, route oral; details: in vivo
Rattus norvegicus [5] = test: Antipsychotic activity in rat assessed as reversal of amphetamine-induced hyperlocomotion at 100 mg/kg, po; type: functional
In short: (§3)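 Rats dosed orally; reversal of amphetamine-induced hyperlocomotion scored as % reversal of amphetamine effect, across an oral dose range up to 100 mg/kg; terminal unbound brain concentrations calculated at the doses tested.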

[6] = target: Metabotropic glutamate receptor 5 (Rattus norvegicus) (UniProt P31424); test: Positive allosteric modulation at rat mGluR5 expressed in HEK293 cells assessed as amplitude of response at 30 uM by calcium mobilization assay relative to glutamate; type: functional, cell-based
In short: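 HEK293 cells stably expressing rat mGlu5 were used in a calcium mobilization assay. Test compound was given at 30 µM, and response amplitude is expressed as percent of the maximal response to 100 µM glutamate. Values are the average of three or more independent determinations.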

Cytochrome P450 1A2 = target: T1, Cytochrome P450 1A2 (Homo sapiens, UniProt P05177); test: Inhibition of human CYP1A2; type: ADME
T1 sequence (P05177 whole entry): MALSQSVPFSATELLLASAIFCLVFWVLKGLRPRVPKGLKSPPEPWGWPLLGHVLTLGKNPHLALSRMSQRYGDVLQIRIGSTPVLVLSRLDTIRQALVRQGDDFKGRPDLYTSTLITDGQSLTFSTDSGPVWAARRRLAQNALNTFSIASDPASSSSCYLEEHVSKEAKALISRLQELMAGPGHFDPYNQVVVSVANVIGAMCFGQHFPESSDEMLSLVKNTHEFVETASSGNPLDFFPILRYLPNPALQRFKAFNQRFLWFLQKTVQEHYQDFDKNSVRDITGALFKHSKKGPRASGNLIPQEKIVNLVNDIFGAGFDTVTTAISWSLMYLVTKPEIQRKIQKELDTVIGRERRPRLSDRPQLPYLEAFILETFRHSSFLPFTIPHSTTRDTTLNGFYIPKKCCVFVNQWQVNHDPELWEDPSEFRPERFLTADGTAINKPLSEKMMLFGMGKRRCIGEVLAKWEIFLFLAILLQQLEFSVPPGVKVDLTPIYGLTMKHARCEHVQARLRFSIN
In short: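 Cocktail assay in human liver microsomes with known probe substrates for CYP 2C9, 2D6, 3A4 and 1A2; IC50 determined.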

Rattus norvegicus [7] = test: Antipsychotic activity in rat assessed as reversal of amphetamine-induced hyperlocomotion at 3 mg/kg, po; type: functional, organism-based; set-up: dose 3 mg/kg; in short: as §3
[8] = target: Metabotropic glutamate receptor 5 (Homo sapiens) (UniProt P41594); test: Agonist activity at mGluR5 (unknown origin) at 30 uM
Rattus norvegicus [9] = test: Volume of distribution at steady state in rat at 1 mg/kg, iv and 10 mg/kg, po; type: ADME, organism-based; details: in vivo; in short: as §1
Canis familiaris = test: Toxicity in dog assessed as dizziness at 0.5 mg/ml, iv; type: organism-based, Canis lupus familiaris; details: in vivo
[10] = Plasma protein binding in rat; type: ADME, cell-free
[11] = Plasma protein binding in human; type: ADME, cell-free
[12] = Cmax in rat brain at 1 mg/kg, iv and 10 mg/kg, po; type: ADME, organism-based
[13] = Ratio of AUC in brain to plasma of rat at 1 mg/kg, iv and 10 mg/kg, po; type: ADME, organism-based
[14] = target: Metabotropic glutamate receptor 8 (Homo sapiens, UniProt O00222); test: Positive allosteric modulation at mGluR8 (unknown origin)
[15] = target: Metabotropic glutamate receptor 1 (Homo sapiens, UniProt Q13255); test: Positive allosteric modulation at mGluR1 (unknown origin)
[16] = Drug metabolism in human liver microsomes assessed as compound metabolized at 1 uM after 15 mins; type: ADME; details: read-out: Drug metabolism
In short: (§4)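 Test compound at 1 µM was incubated for 15 min with liver microsomes (human for HLM, rat for RLM). Read-out was % of compound metabolized.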

Cytochrome P450 2D6 = Cytochrome P450 2D6 (Homo sapiens, UniProt P10635); test: Inhibition of human CYP2D6; type: ADME; in short: as §2
Cytochrome P450 2C9 = Cytochrome P450 2C9 (Homo sapiens, UniProt P11712); test: Inhibition of human CYP2C9; type: ADME; in short: as §2
[17] = target: Metabotropic glutamate receptor 7 (Homo sapiens, UniProt Q14831); test: Positive allosteric modulation at mGluR7 (unknown origin)
[18] = target: Metabotropic glutamate receptor 3 (Homo sapiens, UniProt Q14832); test: Negative allosteric modulation at mGluR3 (unknown origin)
[19] = target: Metabotropic glutamate receptor 2 (Homo sapiens, UniProt Q14416); test: Positive allosteric modulation at mGluR2 (unknown origin)
Plasma = test: AUC in rat plasma at 1 mg/kg, iv and 10 mg/kg, po; type: ADME, organism-based; details: in vivo
[20] = Drug metabolism in rat liver microsomes assessed as compound metabolized at 1 uM after 15 mins; type: ADME; details: read-out: Drug metabolism; in short: as §4
[21] = Fraction unbound in rat brain at 1 mg/kg, iv and 10 mg/kg, po; type: ADME, organism-based
[22] = target: Metabotropic glutamate receptor 4 (Homo sapiens, UniProt Q14833); test: Positive allosteric modulation at mGluR4 (unknown origin)
[23] = target: T2, Metabotropic glutamate receptor 5 (Rattus norvegicus, UniProt P31424); test: Positive allosteric modulation at rat mGluR5 expressed in HEK293 cells by calcium mobilization assay; type: functional, cell-based
In short: (§5)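 HEK293 cells stably expressing rat mGlu5 were run in a 'triple add' calcium mobilization assay that detects agonism, PAM and NAM activity together. Response amplitude was expressed as % of the maximal response to 100 µM glutamate. Values are the mean of three or more independent determinations.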

Rattus norvegicus [24] = test: Antipsychotic activity in po dosed rat assessed as reversal of amphetamine-induced hyperlocomotion; type: functional, organism-based; in short: as §3
[25] = target: T2, Metabotropic glutamate receptor 5; test: Negative allosteric modulation at rat mGluR5 expressed in HEK293 cells by calcium mobilization assay; type: functional, cell-based; details: read-out: IC50; in short: as §5
[26] = target: Metabotropic glutamate receptor 5 (Rattus norvegicus) (UniProt P31424); test: Negative allosteric modulation at rat mGluR5 expressed in HEK293 cells by calcium mobilization assay relative to glutamate; details: 30 uM

Chain of Metabotropic glutamate receptor 5 (Rattus norvegicus) (P31424 21-1203 limits assumed): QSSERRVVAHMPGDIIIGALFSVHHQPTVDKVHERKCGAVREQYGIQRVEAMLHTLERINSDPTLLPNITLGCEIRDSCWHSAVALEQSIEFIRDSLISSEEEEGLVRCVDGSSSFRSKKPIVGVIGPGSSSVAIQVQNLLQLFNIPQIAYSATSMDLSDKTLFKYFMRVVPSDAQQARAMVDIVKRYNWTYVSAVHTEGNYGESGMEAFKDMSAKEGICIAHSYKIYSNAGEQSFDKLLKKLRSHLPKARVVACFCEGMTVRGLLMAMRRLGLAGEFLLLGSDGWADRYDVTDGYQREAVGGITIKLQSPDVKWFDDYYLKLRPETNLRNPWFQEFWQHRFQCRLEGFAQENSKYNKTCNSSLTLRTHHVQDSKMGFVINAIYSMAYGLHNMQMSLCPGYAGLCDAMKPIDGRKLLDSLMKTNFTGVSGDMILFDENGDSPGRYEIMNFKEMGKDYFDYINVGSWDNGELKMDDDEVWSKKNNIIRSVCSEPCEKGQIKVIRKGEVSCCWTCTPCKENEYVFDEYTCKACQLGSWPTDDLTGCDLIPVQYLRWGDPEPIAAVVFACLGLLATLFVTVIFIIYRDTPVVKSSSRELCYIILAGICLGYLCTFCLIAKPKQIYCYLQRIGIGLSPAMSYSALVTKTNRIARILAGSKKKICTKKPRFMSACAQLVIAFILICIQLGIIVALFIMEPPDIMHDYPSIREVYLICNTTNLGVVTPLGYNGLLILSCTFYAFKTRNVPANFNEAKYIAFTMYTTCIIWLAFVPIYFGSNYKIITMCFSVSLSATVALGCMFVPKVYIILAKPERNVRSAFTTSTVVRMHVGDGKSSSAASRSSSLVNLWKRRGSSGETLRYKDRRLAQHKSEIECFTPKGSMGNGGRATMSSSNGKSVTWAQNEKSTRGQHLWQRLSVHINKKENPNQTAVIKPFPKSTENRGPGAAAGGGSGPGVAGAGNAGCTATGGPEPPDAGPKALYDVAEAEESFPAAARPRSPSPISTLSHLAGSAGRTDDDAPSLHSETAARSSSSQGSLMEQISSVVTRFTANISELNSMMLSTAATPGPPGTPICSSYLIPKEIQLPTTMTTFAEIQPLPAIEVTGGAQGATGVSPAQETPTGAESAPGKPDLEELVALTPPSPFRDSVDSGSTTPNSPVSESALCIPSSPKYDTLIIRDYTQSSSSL
T2 sequence (P31424 whole entry): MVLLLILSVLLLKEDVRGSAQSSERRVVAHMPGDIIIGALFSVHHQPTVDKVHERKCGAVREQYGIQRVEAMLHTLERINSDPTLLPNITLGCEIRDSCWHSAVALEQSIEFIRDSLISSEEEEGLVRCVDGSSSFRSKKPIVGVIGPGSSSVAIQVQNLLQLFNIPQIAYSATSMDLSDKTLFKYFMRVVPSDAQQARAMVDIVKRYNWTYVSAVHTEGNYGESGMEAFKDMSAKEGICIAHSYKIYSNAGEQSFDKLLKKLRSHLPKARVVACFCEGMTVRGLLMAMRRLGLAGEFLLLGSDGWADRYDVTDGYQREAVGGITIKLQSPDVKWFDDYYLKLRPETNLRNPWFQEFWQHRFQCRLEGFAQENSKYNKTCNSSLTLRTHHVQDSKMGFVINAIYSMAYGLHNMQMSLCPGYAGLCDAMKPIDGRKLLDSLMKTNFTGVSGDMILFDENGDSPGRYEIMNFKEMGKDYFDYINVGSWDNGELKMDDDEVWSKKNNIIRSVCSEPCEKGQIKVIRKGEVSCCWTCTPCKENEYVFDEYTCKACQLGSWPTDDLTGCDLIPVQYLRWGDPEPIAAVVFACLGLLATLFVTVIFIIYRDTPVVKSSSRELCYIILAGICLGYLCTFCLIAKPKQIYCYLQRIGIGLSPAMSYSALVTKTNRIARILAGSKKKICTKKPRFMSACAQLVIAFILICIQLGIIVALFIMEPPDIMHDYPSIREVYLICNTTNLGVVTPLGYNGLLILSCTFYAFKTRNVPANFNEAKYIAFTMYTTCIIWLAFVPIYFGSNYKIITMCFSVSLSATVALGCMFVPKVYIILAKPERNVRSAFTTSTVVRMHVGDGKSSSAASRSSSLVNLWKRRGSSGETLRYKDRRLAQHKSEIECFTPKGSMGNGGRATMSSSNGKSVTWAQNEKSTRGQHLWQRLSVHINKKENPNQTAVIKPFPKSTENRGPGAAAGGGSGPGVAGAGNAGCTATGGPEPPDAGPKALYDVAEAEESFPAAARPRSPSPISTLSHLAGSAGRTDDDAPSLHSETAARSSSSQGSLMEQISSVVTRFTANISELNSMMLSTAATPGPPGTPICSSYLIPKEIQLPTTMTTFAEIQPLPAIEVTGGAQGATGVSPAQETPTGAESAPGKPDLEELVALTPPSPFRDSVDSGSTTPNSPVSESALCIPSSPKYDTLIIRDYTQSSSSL
Chain of Metabotropic glutamate receptor 4 (Q14833 whole entry): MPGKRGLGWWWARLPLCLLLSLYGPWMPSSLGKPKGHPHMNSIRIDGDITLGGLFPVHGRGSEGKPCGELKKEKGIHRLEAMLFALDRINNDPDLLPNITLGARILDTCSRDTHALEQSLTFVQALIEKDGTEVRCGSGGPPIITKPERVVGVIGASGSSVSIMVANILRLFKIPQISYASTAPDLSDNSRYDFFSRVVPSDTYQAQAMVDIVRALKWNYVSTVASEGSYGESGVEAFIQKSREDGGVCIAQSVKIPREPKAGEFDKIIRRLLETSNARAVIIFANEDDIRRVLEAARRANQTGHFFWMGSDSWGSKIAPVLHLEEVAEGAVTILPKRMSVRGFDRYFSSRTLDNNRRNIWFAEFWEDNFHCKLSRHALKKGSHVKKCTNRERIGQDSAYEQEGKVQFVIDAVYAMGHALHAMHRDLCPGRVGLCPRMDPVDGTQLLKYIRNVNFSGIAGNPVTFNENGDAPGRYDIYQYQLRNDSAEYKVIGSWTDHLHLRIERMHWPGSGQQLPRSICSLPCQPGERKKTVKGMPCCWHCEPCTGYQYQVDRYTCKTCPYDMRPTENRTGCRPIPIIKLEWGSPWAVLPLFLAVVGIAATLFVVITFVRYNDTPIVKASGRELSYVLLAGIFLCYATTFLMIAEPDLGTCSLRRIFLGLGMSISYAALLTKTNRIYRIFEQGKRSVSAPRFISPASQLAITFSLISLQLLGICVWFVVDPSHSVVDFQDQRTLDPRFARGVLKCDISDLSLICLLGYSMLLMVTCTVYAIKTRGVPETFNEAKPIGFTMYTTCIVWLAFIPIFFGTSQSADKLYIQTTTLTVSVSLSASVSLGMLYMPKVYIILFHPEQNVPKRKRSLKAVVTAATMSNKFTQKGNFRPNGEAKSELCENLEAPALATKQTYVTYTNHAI
Chain of Metabotropic glutamate receptor 2 (Q14416 whole entry): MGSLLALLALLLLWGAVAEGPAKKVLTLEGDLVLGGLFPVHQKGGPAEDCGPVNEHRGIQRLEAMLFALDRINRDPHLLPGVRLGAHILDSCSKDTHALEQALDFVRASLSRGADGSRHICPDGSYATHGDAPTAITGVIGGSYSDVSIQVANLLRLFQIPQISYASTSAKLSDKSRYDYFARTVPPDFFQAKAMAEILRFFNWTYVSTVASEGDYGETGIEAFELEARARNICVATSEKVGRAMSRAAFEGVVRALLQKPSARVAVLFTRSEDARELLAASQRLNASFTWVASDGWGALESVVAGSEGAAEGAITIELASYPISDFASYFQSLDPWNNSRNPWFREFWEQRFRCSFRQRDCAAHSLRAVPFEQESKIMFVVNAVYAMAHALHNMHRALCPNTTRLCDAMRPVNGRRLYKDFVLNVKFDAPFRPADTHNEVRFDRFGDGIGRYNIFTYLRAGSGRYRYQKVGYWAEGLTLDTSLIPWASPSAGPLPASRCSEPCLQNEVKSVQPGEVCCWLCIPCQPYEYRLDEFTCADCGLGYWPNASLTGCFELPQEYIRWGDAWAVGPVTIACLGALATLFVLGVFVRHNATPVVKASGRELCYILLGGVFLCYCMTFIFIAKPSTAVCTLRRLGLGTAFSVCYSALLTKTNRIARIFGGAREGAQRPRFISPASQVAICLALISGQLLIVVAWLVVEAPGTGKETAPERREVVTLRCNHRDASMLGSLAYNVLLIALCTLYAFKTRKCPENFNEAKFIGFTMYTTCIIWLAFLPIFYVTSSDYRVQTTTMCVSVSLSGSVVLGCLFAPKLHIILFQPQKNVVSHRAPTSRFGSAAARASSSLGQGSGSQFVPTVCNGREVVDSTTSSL
Chain of Cytochrome P450 2D6 (P10635 whole entry): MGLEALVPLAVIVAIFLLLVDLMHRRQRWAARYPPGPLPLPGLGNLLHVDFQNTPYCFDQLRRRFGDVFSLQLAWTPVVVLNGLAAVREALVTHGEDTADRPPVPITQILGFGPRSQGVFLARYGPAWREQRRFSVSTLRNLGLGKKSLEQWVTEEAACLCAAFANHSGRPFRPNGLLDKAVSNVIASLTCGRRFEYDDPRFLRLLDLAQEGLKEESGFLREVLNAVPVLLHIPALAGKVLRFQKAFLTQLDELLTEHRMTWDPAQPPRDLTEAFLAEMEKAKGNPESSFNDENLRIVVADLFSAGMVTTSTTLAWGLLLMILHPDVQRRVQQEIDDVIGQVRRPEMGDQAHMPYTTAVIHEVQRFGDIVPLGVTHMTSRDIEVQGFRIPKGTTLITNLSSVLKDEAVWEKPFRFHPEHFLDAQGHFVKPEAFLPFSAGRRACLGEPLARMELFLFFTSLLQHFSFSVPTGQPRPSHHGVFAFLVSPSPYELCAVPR

O=C1N(c2ccc(F)cc2)CCc2nc(COc3ccccc3)cn21
half-life [1]: 55.8 min
Activity (Rattus norvegicus [2]): 50%
EC50 [3]: > 10000 nM
IC50 (Cytochrome P450 3A4): > 20000 nM
Activity (Rattus norvegicus [4]): Toxic
Activity (Rattus norvegicus [5]): 50%
Emax [6]: 70%
IC50 (Cytochrome P450 1A2): > 20000 nM
Activity (Rattus norvegicus [7]): Active
Activity [8]: inactive
Vdss (Rattus norvegicus [9]): 1.4 L/kg
Activity (Canis familiaris): Toxic
PPB [10]: 88.1%
PPB [11]: 90.3%
Cmax [12]: 6.05 µM
Kp [13]: 1.8
EC50 [14]: > 10000 nM
EC50 [15]: > 10000 nM
metabolised at 0.25 h, 1 µM [16]: 18%
IC50 (Cytochrome P450 2D6): > 20000 nM
IC50 (Cytochrome P450 2C9): > 20000 nM
EC50 [17]: > 10000 nM
IC50 [18]: 290 nM
EC50 [19]: > 10000 nM
AUC (Plasma): 7.2 µM·h
metabolised at 0.25 h, 1 µM [20]: 19%
fraction unbound [21]: 0.062
EC50 [22]: > 10000 nM
EC50 [23]: 86 nM
Activity (Rattus norvegicus [24]): Dose-dependent effect

Cc1ccc(N2CCc3nc(COc4ccccc4)cn3C2=O)nc1
Emax [6]: 74%
metabolised at 0.25 h, 1 µM [16]: 35%
metabolised at 0.25 h, 1 µM [20]: 98%
EC50 [23]: 485 nM

O=c1n(-c2ccc(F)cc2)ccc2nc(COc3ccccc3)c(Cl)n12
IC50 [25]: 218 nM
metabolised at 0.25 h, 1 µM [16]: 6%
IC50 [26]: 5 nM
metabolised at 0.25 h, 1 µM [20]: 73%

Cc1cccc(-n2ccc3nc(COc4ccccc4)cn3c2=O)n1
Emax [6]: 64%
EC50 [23]: 3580 nM

O=c1n(-c2ccc(F)cn2)ccc2nc(COc3ccccc3)cn12
Emax [6]: 87%
EC50 [23]: 587 nM

CN(C)c1cccc(-n2ccc3nc(COc4ccccc4)cn3c2=O)n1
Emax [6]: 87%
metabolised at 0.25 h, 1 µM [16]: 66%
metabolised at 0.25 h, 1 µM [20]: 90%
EC50 [23]: 284 nM

O=c1[nH]ccc2nc(COc3ccccc3)cn12
Emax [6]: 19%
EC50 [23]: > 30000 nM

O=c1n(-c2ccc(F)cc2)ccc2nc(COc3ccccn3)cn12
Emax [6]: 88%
EC50 [23]: 3170 nM

Cc1ccc(-n2ccc3nc(COc4ccccc4)cn3c2=O)nc1
Emax [6]: 84%
EC50 [23]: 2000 nM
